Test results as given in ChEMBL document CHEMBL4765263, “Design, synthesis, biological evaluation of 6-(2-amino-1H-benzo[d]imidazole-6-yl)quinazolin-4(3H)-one derivatives as novel anticancer agents with Aurora kinase inhibition” (Eur J Med Chem, 2020).
Calls of active or inactive are those of the source. The rule behind the calls is not given here.

How the values were obtained:
MDA-MB-231 [1] = experiment: Induction of apoptosis in human MDA-MB-231 cells; assay type: functional, cell-based; conditions: dose 1-4 µM
MDA-MB-231 [2] = experiment: Induction of cell cycle arrest in human MDA-MB-231 cells assessed as S phase accumulation at 2 uM incubated for 24 hrs by PI staining based flow cytometry analysis (reference value: 38.65 %); assay type: functional
MDA-MB-231 [3] = experiment: Induction of apoptosis in human MDA-MB-231 cells assessed as late apoptotic cells at 2 uM incubated for 48 hrs by annexin V-FITC and PI staining based flow cytometry analysis (reference value: 2.52 %); assay type: functional
[4] = target: T1, Aurora kinase A (Homo sapiens) (UniProt O14965); experiment: Inhibition of Aurora A in human MDA-MB-231 cells assessed as reduction in Aurora Thr288 residue phosphorylation incubated for 24 hrs by Western blot analysis; assay type: cell-based; conditions: dose 1-4 µM
T1 sequence (whole entry): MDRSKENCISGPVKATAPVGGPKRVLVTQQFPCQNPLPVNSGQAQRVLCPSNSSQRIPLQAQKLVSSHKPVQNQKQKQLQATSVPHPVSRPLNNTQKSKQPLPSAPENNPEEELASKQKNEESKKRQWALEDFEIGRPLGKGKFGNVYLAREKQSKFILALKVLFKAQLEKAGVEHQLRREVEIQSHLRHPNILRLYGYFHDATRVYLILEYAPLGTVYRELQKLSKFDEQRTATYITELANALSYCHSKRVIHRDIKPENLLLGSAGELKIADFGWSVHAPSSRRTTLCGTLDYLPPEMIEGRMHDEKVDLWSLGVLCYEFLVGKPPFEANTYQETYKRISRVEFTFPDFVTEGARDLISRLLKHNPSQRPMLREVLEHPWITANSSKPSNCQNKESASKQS
In short: (§1)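 MDA-MB-231 cells exposed to DMSO or drug at set concentrations for 24 h. Western blot for phospho-Aurora A at Thr288 or phospho-histone H3 at Ser10, with total Aurora A, histone H3 and GAPDH antibodies also used. Bands quantified by densitometry.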

MDA-MB-231 [5] = experiment: Induction of apoptosis in human MDA-MB-231 cells assessed as early apoptotic cells at 1 uM incubated for 48 hrs by annexin V-FITC and PI staining based flow cytometry analysis (reference value: 3.90 %); assay type: functional
MDA-MB-231 [6] = experiment: Induction of apoptosis in human MDA-MB-231 cells assessed as necrotic cells at 2 uM incubated for 48 hrs by annexin V-FITC and PI staining based flow cytometry analysis (reference value: 3.08 %); assay type: functional
MDA-MB-231 [7] = experiment: Induction of apoptosis in human MDA-MB-231 cells assessed as early apoptotic cells at 2 uM incubated for 48 hrs by annexin V-FITC and PI staining based flow cytometry analysis (reference value: 3.90 %); assay type: functional
MDA-MB-231 [8] = experiment: Induction of apoptosis in human MDA-MB-231 cells assessed as necrotic cells at 4 uM incubated for 48 hrs by annexin V-FITC and PI staining based flow cytometry analysis (reference value: 3.08 %); assay type: functional
MDA-MB-231 [9] = experiment: Induction of cell cycle arrest in human MDA-MB-231 cells assessed as G0/G1 phase accumulation at 1 uM incubated for 24 hrs by PI staining based flow cytometry analysis (reference value: 42.84 %); assay type: functional
MDA-MB-231 [10] = experiment: Induction of cell cycle arrest in human MDA-MB-231 cells assessed as G2/M phase accumulation at 5 uM incubated for 16 hrs by PI staining based flow cytometry analysis (reference value: 16.62 %)
MDA-MB-231 [11] = experiment: Induction of apoptosis in human MDA-MB-231 cells assessed as increase in caspase-3 cleavage at 1 to 4 uM incubated for 48 hrs by Western blot analysis; assay type: functional, cell-based; conditions: dose 1-4 µM
In short: (§2)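 MDA-MB-231 cells treated for 48 h at set concentrations. Cleaved PARP, cleaved caspase-3 and cleaved caspase-9 detected by Western blot and quantified by densitometry. Mean ± SEM, n = 3.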

MDA-MB-231 [12] = experiment: Antiproliferative activity against human MDA-MB-231 cells assessed as reduction in cell growth incubated for 48 hrs; assay type: functional, cell-based; conditions: dose 0.5-2 µM
MDA-MB-231 [13] = experiment: Induction of apoptosis in human MDA-MB-231 cells assessed as increase in PARP cleavage at 1 to 4 uM incubated for 48 hrs by Western blot analysis; assay type: functional, cell-based; conditions: dose 1-4 µM; in short: as §2
MDA-MB-231 [14] = experiment: Induction of apoptosis in human MDA-MB-231 cells assessed as viable cells at 1 uM incubated for 48 hrs by annexin V-FITC and PI staining based flow cytometry analysis (reference value: 90.49 %); assay type: functional; conditions: read-out: Activity
MDA-MB-231 [15] = experiment: Induction of cell cycle arrest in human MDA-MB-231 cells assessed as increase G2/M phase accumulation incubated for 24 hrs by PI staining based flow cytometry analysis; assay type: functional; conditions: dose 1-4 µM
MDA-MB-231 [16] = experiment: Induction of cell cycle arrest in human MDA-MB-231 cells assessed as S phase accumulation at 4 uM incubated for 24 hrs by PI staining based flow cytometry analysis (reference value: 38.65 %); assay type: functional
MDA-MB-231 [17] = experiment: Induction of cell cycle arrest in human MDA-MB-231 cells assessed as G0/G1 phase accumulation at 2 uM incubated for 24 hrs by PI staining based flow cytometry analysis (reference value: 42.84 %); assay type: functional
PC-3 = experiment: Cytotoxicity against human PC-3 cells assessed as reduction in cell viability incubated for 72 hrs by MTT assay; assay type: functional, cell-based; conditions: PC-3, 72 h
In short: (§3)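 MTT viability assay. Cells kept in DMEM with 10% FBS at 37 °C and 5% CO2. Seeded at 5×10^3 cells per well and exposed to a range of compound concentrations from 20 mM DMSO stocks. IC50 is the mean of triplicate measurements.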

MDA-MB-231 [18] = experiment: Induction of cell cycle arrest in human MDA-MB-231 cells assessed as G2/M phase accumulation at 1 uM incubated for 24 hrs by PI staining based flow cytometry analysis (reference value: 16.62 %); assay type: functional
MDA-MB-231 [19] = experiment: Induction of cell cycle arrest in human MDA-MB-231 cells assessed as S phase accumulation at 1 uM incubated for 24 hrs by PI staining based flow cytometry analysis (reference value: 38.65 %); assay type: functional
MDA-MB-231 [20] = experiment: Cytotoxicity against human MDA-MB-231 cells assessed as reduction in cell viability incubated for 72 hrs by MTT assay; assay type: functional, cell-based; conditions: MDA-MB-231, 72 h; in short: as §3
MDA-MB-231 [21] = experiment: Induction of apoptosis in human MDA-MB-231 cells assessed as early apoptotic cells at 4 uM incubated for 48 hrs by annexin V-FITC and PI staining based flow cytometry analysis (reference value: 3.90 %); assay type: functional
Aurora kinase A = target: T2, Aurora kinase A (Homo sapiens, UniProt O14965); experiment: Inhibition of Aurora A (unknown origin) incubated for 1 hrs by HTRF assay
T2 sequence (O14965 whole entry): T1 sequence (whole entry)

[22] = target: T1, Aurora kinase A (Homo sapiens); experiment: Inhibition of Aurora A in human MDA-MB-231 cells assessed as reduction in Histone H3 phosphorylation incubated for 24 hrs by Western blot analysis; assay type: cell-based; conditions: dose 1-4 µM; in short: as §1
MDA-MB-231 [23] = experiment: Induction of cell cycle arrest in human MDA-MB-231 cells assessed as G0/G1 phase accumulation at 4 uM incubated for 24 hrs by PI staining based flow cytometry analysis (reference value: 42.84 %); assay type: functional
[24] = system: MDA-MB-231 (Homo sapiens); experiment: Anticlonogenic activity against human MDA-MB-231 cells assessed as inhibition of colony formation at 0.5 to 2 uM incubated for 72 hrs followed by replacement of medium and measured after 10 days by crystal violet staining based visual analysis; conditions: dose 0.5-2 µM
SH-SY5Y = experiment: Cytotoxicity against human SH-SY5Y cells assessed as reduction in cell viability incubated for 72 hrs by MTT assay; assay type: functional, cell-based; in short: as §3
MDA-MB-231 [25] = experiment: Induction of apoptosis in human MDA-MB-231 cells assessed as necrotic cells at 1 uM incubated for 48 hrs by annexin V-FITC and PI staining based flow cytometry analysis (reference value: 3.08 %); assay type: functional
MDA-MB-231 [26] = experiment: Cytotoxicity against human MDA-MB-231 cells assessed as cell blebbing at >1 uM incubated for 48 hrs; assay type: functional, cell-based; conditions: dose microM >1, time 48.0 hrs
MDA-MB-231 [27] = experiment: Induction of cell cycle arrest in human MDA-MB-231 cells assessed as G2/M phase accumulation at 2 uM incubated for 24 hrs by PI staining based flow cytometry analysis (reference value: 16.62 %); assay type: functional
MDA-MB-231 [28] = experiment: Induction of apoptosis in human MDA-MB-231 cells assessed as viable cells at 2 uM incubated for 48 hrs by annexin V-FITC and PI staining based flow cytometry analysis (reference value: 90.49 %); assay type: functional; conditions: read-out: Activity
MDA-MB-231 [29] = experiment: Induction of apoptosis in human MDA-MB-231 cells assessed as viable cells at 4 uM incubated for 48 hrs by annexin V-FITC and PI staining based flow cytometry analysis (reference value: 90.49 %); assay type: functional; conditions: read-out: Activity
MDA-MB-231 [30] = experiment: Induction of apoptosis in human MDA-MB-231 cells assessed as increase in caspase-9 cleavage at 1 to 4 uM incubated for 48 hrs by Western blot analysis; assay type: functional, cell-based; conditions: dose 1-4 µM; in short: as §2
MDA-MB-231 [31] = experiment: Induction of apoptosis in human MDA-MB-231 cells assessed as late apoptotic cells at 4 uM incubated for 48 hrs by annexin V-FITC and PI staining based flow cytometry analysis (reference value: 2.52 %); assay type: functional
Aurora kinase B = Aurora kinase B (Homo sapiens, UniProt Q96GD4); experiment: Inhibition of Aurora B (unknown origin) incubated for 1 hrs by HTRF assay
MDA-MB-231 [32] = experiment: Induction of apoptosis in human MDA-MB-231 cells assessed as late apoptotic cells at 1 uM incubated for 48 hrs by annexin V-FITC and PI staining based flow cytometry analysis (reference value: 2.52 %); assay type: functional
MDA-MB-231 [33] = experiment: Cytotoxicity against human MDA-MB-231 cells assessed as cell shrinkage at >1 uM incubated for 48 hrs; assay type: functional, cell-based; conditions: dose microM >1, time 48.0 hrs
[34] = Solubility of compound in water; assay type: physicochemical; conditions: buffer

Aurora kinase B, sequence (Q96GD4 whole entry): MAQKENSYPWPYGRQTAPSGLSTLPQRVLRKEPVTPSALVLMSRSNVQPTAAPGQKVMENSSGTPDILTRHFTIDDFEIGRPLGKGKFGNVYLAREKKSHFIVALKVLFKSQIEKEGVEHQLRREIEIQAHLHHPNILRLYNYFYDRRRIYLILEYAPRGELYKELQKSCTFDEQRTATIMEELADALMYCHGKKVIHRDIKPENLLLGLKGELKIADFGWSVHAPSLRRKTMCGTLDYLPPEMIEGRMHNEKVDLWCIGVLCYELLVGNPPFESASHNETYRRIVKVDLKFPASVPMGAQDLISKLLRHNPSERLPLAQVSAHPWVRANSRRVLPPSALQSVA

CCC(=O)Nc1nc2ccc(-c3ccc4ncn(CCN5CCOCC5)c(=O)c4c3)cc2[nH]1
Activity (MDA-MB-231 [1]): Dose-dependent effect
Activity (MDA-MB-231 [2]): 25.43%
Activity (MDA-MB-231 [3]): 8.25%
inhibition [4]: Dose-dependent effect
Activity (MDA-MB-231 [5]): 4.27%
Activity (MDA-MB-231 [6]): 11.9%
Activity (MDA-MB-231 [7]): 11.61%
Activity (MDA-MB-231 [8]): 15.91%
Activity (MDA-MB-231 [9]): 36.36%
Activity (MDA-MB-231 [10]): 76.19%
Activity (MDA-MB-231 [11]): Active
Activity (MDA-MB-231 [12]): Dose-dependent effect
Activity (MDA-MB-231 [13]): Active
viability at 1 µM (MDA-MB-231 [14]): 89%
Activity (MDA-MB-231 [15]): Dose-dependent effect
Activity (MDA-MB-231 [16]): 6.99%
Activity (MDA-MB-231 [17]): 28.68%
IC50 (PC-3): 1090 nM
Activity (MDA-MB-231 [18]): 21.84%
Activity (MDA-MB-231 [19]): 38.28%
IC50 (MDA-MB-231 [20]): 380 nM
Activity (MDA-MB-231 [21]): 15.33%
IC50 (Aurora kinase A): 21.9 nM
inhibition [22]: Dose-dependent effect
Activity (MDA-MB-231 [23]): 5.59%
Activity [24]: Active
IC50 (SH-SY5Y): 770 nM
Activity (MDA-MB-231 [25]): 4.02%
Activity (MDA-MB-231 [26]): Active
Activity (MDA-MB-231 [27]): 39.38%
viability at 2 µM (MDA-MB-231 [28]): 68.2%
viability at 4 µM (MDA-MB-231 [29]): 53.4%
Activity (MDA-MB-231 [30]): Active
Activity (MDA-MB-231 [31]): 15.41%
IC50 (Aurora kinase B): 273 nM
Activity (MDA-MB-231 [32]): 2.71%
Activity (MDA-MB-231 [33]): Active

O=C(Nc1nc2ccc(-c3ccc4ncn(CCN5CCOCC5)c(=O)c4c3)cc2[nH]1)c1ccccc1
IC50 (PC-3): > 20000 nM
IC50 (MDA-MB-231 [20]): > 20000 nM
IC50 (SH-SY5Y): > 20000 nM

CCC(=O)Nc1nc2ccc(-c3ccc4ncn(CCc5c[nH]c6ccccc56)c(=O)c4c3)cc2[nH]1
IC50 (PC-3): 1670 nM
IC50 (MDA-MB-231 [20]): 550 nM
IC50 (Aurora kinase A): 27.1 nM
IC50 (SH-SY5Y): 1230 nM
solubility [34]: Insoluble
IC50 (Aurora kinase B): 330 nM

CCC(=O)Nc1nc2ccc(-c3ccc4ncn(CCN5CCCCC5)c(=O)c4c3)cc2[nH]1
IC50 (PC-3): 6570 nM
IC50 (MDA-MB-231 [20]): 1230 nM
IC50 (SH-SY5Y): 4020 nM

CCC(=O)Nc1nc2ccc(-c3ccc4ncn(C)c(=O)c4c3)cc2[nH]1
IC50 (PC-3): > 20000 nM
IC50 (MDA-MB-231 [20]): 13500 nM
IC50 (SH-SY5Y): 18100 nM

CCC(=O)Nc1nc2ccc(-c3ccc4ncn(CC(=O)N5CCOCC5)c(=O)c4c3)cc2[nH]1
IC50 (PC-3): > 20000 nM
IC50 (MDA-MB-231 [20]): > 20000 nM
IC50 (SH-SY5Y): > 20000 nM
